Assay results as given in ChEMBL document CHEMBL1671778, “Synthesis and serotonin transporter activity of 1,3-bis(aryl)-2-nitro-1-propenes as a new class of anticancer agents” (Bioorg Med Chem, 2011).
Active and inactive are the calls of the source. The rule behind the calls is not given here.

Legend:
DG-75 [1] = experiment: Antiproliferative activity against human DG75 cells after 24 hrs Alamar blue assay; format: functional, cell-based; details: DG-75, 24 h
In short: (§1)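 Alamar Blue viability: 1-5x10^4 cells/well treated 24 h, then Alamar Blue (pre-warmed) 4-6 h at 37 °C in the dark. Fluorescence read at 590 nm (excitation 544 nm), background of medium plus dye subtracted, untreated cells = 100% viability. Miconazole 10 µM as cell-death control. Range 1 µM-1 mM, triplicate on two independent days. pEC50 from non-linear sigmoidal regression.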

SH-SY5Y [2] = experiment: Antiproliferative activity against human SH-SY5Y cells after 24 hrs Alamar blue assay; format: functional, cell-based; in short: as §1
[3] = Antiproliferative activity against human chemosensitive MUTU-I cells after 24 hrs Alamar blue assay; format: functional, cell-based; in short: as §1
[4] = target: T1, Tyrosine-protein phosphatase non-receptor type 1 (Homo sapiens) (UniProt P18031); experiment: Inhibition of human recombinant PTP1B in chemosensitive MUTU-I cells after 30 mins; format: cell-based
T1 sequence (whole entry): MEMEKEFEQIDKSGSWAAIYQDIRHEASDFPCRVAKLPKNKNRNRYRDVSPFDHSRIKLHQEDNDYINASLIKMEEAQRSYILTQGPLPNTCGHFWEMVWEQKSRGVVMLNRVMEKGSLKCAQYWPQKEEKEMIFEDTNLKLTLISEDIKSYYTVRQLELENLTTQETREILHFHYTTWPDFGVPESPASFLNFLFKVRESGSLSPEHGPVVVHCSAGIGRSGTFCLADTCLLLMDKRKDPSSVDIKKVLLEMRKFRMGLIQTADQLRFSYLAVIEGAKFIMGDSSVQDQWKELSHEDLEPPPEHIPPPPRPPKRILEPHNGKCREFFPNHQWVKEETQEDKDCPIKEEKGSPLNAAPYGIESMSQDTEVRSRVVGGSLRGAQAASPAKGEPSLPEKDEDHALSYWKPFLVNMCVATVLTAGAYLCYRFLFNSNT
In short: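 Recombinant PTP1B expressed in E. coli, incubated with compound and a phosphopeptide substrate for 30 min at 30 °C. Released phosphate detected by malachite green at 620 nm and quantified against a phosphate standard curve. Suramin as positive control.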

Tubulin (Homo sapiens) = Tubulin (Homo sapiens) (UniProt P68371+Q9H4B7+P0DPH7+P68366+Q13509+Q71U36+P04350+Q3ZCM7+P07437+P68363+Q9BQE3+Q6PEY2+Q13885+Q9BVA1+Q9BUF5); experiment: Inhibition of tubulin polymerisation in human chemosensitive MUTU-I cells after 30 mins; format: cell-based
MUTU-I [5] = experiment: Induction of apoptosis in human chemosensitive MUTU-I cells assessed as chromatin condensation and membrane bledding at 10 uM after 4 hrs; format: functional, cell-based
In short: (§2)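 Cells at 3x10^5 cells/mL exposed for 4 h or 8 h. 150 µl aliquots were cytocentrifuged onto slides (500 ×g, 2 min), air-dried, methanol-fixed, and stained with eosin Y and methylene blue. Morphology was examined by light microscopy at 60x.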

MUTU-I [6] = experiment: Induction of apoptosis in human chemosensitive MUTU-I cells assessed as caspase 3/7 activation at 10 uM after 5 hrs; format: functional, cell-based
In short: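 Caspase 3/7 activity by homogeneous fluorogenic kit: 0.5x10^5 cells exposed to compound (10 µM) for 5 h, then 100 µl Z-DEVD-R110 substrate added. After 2 h, cleaved substrate measured at 521 nm (excitation 499 nm).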

MUTU-I [7] = experiment: Induction of apoptosis in human chemosensitive MUTU-I cells assessed as accumulation at G2/M phase after 2 to 8 hrs by propidium iodide FACS analysis relative to taxol; format: functional, cell-based
In short: (§3)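 750,000 MUTU-I cells per sample treated for the stated time, then harvested (300 ×g, 5 min), washed in ice-cold PBS and fixed overnight at 4 °C in 70% ethanol. Stained with RNase A and propidium iodide, 30 min at 37 °C in the dark. Flow cytometry counted 10,000 gated cells for cell-cycle phases. Taxol 10 µM as positive control.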

[8] = Induction of apoptosis in human chemosensitive MUTU-I cells assessed as accumulation at pre-G1 phase at 10 uM by propidium iodide FACS analysis; format: functional; in short: as §3
MUTU-I [9] = experiment: Induction of apoptosis in human chemosensitive MUTU-I cells assessed as chromatin condensation and membrane bledding at 10 uM after 8 hrs; format: functional, cell-based; in short: as §2
MUTU-I [10] = experiment: Induction of apoptosis in human chemosensitive MUTU-I cells assessed as induction of PARP cleavage at 10 uM after 8 hrs; format: functional, cell-based
In short: (§4)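 PARP cleavage by Western blot: 5x10^6 cells pelleted (500 ×g, 5 min), washed, and lysed in Laemmli buffer with protease inhibitors. Lysates run on 8% SDS-PAGE, transferred to PVDF, and probed with anti-PARP detecting full-length 113 kDa and cleaved 85 kDa forms. HRP secondary antibody, chemiluminescence detection.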

[11] = target: T2, Sodium-dependent serotonin transporter (Homo sapiens, UniProt P31645); details: HEK293, at 1 µM
Target sequence in this assay (P31645 whole entry, looked up): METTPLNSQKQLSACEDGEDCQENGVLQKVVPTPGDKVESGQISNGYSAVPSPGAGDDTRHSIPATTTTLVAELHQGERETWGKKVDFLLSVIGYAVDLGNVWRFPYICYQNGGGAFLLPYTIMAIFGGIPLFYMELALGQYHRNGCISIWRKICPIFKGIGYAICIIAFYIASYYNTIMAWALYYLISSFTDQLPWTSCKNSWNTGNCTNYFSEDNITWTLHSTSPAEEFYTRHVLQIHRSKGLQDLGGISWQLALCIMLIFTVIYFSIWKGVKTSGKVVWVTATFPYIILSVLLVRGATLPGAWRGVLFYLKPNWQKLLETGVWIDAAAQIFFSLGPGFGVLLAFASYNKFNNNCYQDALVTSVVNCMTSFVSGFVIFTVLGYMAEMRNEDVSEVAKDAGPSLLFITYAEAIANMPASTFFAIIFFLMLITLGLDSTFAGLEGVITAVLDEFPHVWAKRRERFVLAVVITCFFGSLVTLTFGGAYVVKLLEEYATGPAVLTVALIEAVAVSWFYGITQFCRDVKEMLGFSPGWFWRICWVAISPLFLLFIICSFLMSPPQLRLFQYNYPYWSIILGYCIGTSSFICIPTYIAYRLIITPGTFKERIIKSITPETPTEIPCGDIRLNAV

[12] = target: T2, Sodium-dependent serotonin transporter; details: HEK293, at 100 µM
Target sequence in this assay (P31645 whole entry, looked up): as above

MUTU-I [13] = experiment: Induction of apoptosis in human chemosensitive MUTU-I cells assessed as caspase 3/7 activation at 10 uM after 4 hrs; format: functional, cell-based
MUTU-I [14] = experiment: Induction of apoptosis in human chemosensitive MUTU-I cells assessed as induction of PARP cleavage at 10 uM after 4 hrs; format: functional, cell-based; in short: as §4
HEK293 [15] = experiment: Cytotoxicity against human HEK293 cells assessed as decrease in cell viability after 48 hrs neutral red dye assay; format: functional, cell-based; details: HEK293, 48 h
In short: (§5)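 5x10^4 cells/well grown to sub-confluence (24-36 h), then exposed to compound 48 h. Neutral red dye 3+1 h, solubilised in 50% ethanol/1% acetic acid, absorbance 540 nm (690 nm background). Viability as percent of vehicle-treated cells; pEC50 by non-linear sigmoidal regression over 4 concentrations, triplicate on two independent days. Controls 30 mM sodium azide, 2% Triton-X. HEK293-hSERT cells kept in Geneticin, used up to 30 passages.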

SH-SY5Y [16] = experiment: Cytotoxicity against human SH-SY5Y cells expressing human SERT assessed as decrease in cell viability after 48 hrs neutral red dye assay; format: functional, cell-based
DG-75 [17] = experiment: Cytotoxicity against human chemoresistant DG75 cells expressing SERT assessed as decrease in cell viability 10 or 50 uM after 72 hrs Alamar blue assay; format: functional, cell-based; details: DG-75, 72 h
In short: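 1-5x10^4 cells/200 µl given 10 or 50 µM for 24 h (MUTU-I, MDA-MB231, PBMC) or […]. Alamar Blue at 37 °C in the dark 4-6 h, then fluorescence read with 544/590 nm. Media-only background subtracted; untreated cells set as 100% viability. Mean of six points (triplicate, two independent days). PBMCs from a healthy donor, isolated by ficoll density separation.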

HEK293 [18] = experiment: Cytotoxicity against human HEK293 cells expressing human SERT assessed as decrease in cell viability after 48 hrs neutral red dye assay; format: functional, cell-based; details: HEK293, 48 h; in short: as §5
[19] = target: T2, Sodium-dependent serotonin transporter; experiment: Inhibition of [3H]-serotonin reuptake at human SERT expressed in HEK293 cells after 15 to 20 mins by fluorescence neurotransmitter transporter assay; format: cell-based
Target sequence in this assay (P31645 whole entry): as the sequence (P31645 whole entry, looked up) above

Structure (SMILES)	EC50 (DG-75 [1])	EC50 (SH-SY5Y [2])	EC50 [3]	inhibition [4]	inhibition (Tubulin (Homo sapiens))	Activity (MUTU-I [5])	Activity (MUTU-I [6])	Activity (MUTU-I [7])	Activity [8]	Activity (MUTU-I [9])	Activity (MUTU-I [10])	inhibition [11]	inhibition [12]	Activity (MUTU-I [13])	Activity (MUTU-I [14])	EC50 (HEK293 [15])	EC50 (SH-SY5Y [16])	EC50 (DG-75 [17])	EC50 (HEK293 [18])	IC50 [19]
ON=C(Cc1ccc2c(c1)OCO2)Cc1ccc2c(c1)OCO2	50.1 µM	63.1 µM	25.1 µM																	
CSc1ccc(/C=C(/Cc2ccc(SC)cc2)[N+](=O)[O-])cc1	39.8 µM	20 µM	3.16 µM	inactive	inactive	Active	Active	Active	50%	Active	Active	25%	18%	Active	Active					
COc1ccc(CC(Cc2ccc(OC)cc2)NC=O)cc1	200 µM	316 µM	200 µM									8%	18%			31.6 µM	> 10000 µM	1580 µM	3980 µM	
NC(Cc1ccc2c(c1)OCO2)Cc1ccc2c(c1)OCO2	251 µM	31.6 µM	50.1 µM									44%	77%			25.1 µM	31.6 µM	15.8 µM	31.6 µM	1.6 µM
CC(N)Cc1ccc2c(c1)OCO2 (stereo not given) [TENAMFETAMINE]																316 µM	> 10000 µM	2000 µM	631 µM	0.9 µM
CC(=O)NC(Cc1ccc2c(c1)OCO2)Cc1ccc2c(c1)OCO2																3980 µM	> 10000 µM	1260 µM	> 10000 µM	
CSc1ccc(C/C(=C/c2ccc(Cl)cc2)[N+](=O)[O-])cc1	7.94 µM	20 µM	3.16 µM																	
O=[N+]([O-])/C(=C\c1ccc2c(c1)OCO2)Cc1ccc2c(c1)OCO2	50.1 µM	31.6 µM	3.16 µM	inactive	inactive	Active	Active	Active	30%	Active	Active	15%	36%	Active	Active	7.94 µM	15.8 µM	1 µM	12.6 µM	
COc1ccc(/C=C(/Cc2ccc(OC)cc2)[N+](=O)[O-])cc1	12.6 µM	12.6 µM	2.51 µM	inactive	inactive	Active	Active	Active	32%	Active	Active	25%	10%	Active	Active					
CNC(C)Cc1ccc2c(c1)OCO2 (stereo not given) [MIDOMAFETAMINE]																251 µM	> 10000 µM	31.6 µM	501 µM	1.1 µM
CCNC(Cc1ccc(SC)cc1)Cc1ccc(SC)cc1												31%	92%			1260 µM	15.8 µM	12.6 µM	25.1 µM	2.2 µM
